# Source: ChEMBL document CHEMBL1141716, “Discovery and optimization of substituted piperidines as potent, selective, CNS-penetrant alpha4beta2 nicotinic acetylcholine receptor potentiators” (Bioorg Med Chem Lett, 2008)
# Active and inactive are the calls of the source. The rule behind the calls is not given here.
# What was measured:
# [1] = biological target: T1, Neuronal acetylcholine receptor; alpha4/beta2 (Homo sapiens, UniProt P17787+P43681); assay: Activation of human alpha4beta2 nAChR assessed as potentiation of submaximal response to nicotine induced current
# T1 sequence (P17787 whole entry): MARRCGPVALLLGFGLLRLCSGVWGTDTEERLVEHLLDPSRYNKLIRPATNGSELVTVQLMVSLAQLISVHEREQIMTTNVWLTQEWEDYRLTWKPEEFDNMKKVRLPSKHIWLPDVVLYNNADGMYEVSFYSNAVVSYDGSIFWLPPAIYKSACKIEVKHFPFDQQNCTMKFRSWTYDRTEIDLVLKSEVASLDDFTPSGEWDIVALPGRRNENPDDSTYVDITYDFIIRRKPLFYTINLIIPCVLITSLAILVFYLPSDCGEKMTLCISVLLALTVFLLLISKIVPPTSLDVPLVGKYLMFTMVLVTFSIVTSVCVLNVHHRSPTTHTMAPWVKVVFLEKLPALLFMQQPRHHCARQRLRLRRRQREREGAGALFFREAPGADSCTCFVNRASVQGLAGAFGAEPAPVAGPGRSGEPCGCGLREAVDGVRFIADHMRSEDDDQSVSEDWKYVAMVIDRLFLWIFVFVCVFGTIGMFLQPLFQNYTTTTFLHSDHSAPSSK
# T1 sequence (P43681 whole entry): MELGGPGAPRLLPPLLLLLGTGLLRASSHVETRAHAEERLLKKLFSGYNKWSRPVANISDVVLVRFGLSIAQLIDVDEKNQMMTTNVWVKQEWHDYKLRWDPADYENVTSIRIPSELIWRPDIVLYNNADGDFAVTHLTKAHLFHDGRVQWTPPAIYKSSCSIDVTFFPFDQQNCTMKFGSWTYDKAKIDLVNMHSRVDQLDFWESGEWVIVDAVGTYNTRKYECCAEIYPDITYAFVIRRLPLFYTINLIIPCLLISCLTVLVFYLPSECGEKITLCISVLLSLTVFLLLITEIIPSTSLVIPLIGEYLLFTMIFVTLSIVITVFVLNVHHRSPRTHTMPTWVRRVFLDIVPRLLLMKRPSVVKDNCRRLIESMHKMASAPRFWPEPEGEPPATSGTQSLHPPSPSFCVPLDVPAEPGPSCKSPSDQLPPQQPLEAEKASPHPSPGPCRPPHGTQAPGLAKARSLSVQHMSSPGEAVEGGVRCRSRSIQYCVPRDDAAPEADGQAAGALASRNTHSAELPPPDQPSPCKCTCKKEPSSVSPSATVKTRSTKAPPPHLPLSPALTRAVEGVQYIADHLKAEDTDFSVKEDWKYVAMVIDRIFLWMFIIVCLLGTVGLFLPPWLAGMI
# In short: (§1)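 Fluorescence-based functional assay; compounds first screened at 10 µM for increase of the fluorescent response to an EC₁₂ concentration of nicotine, actives then run dose–response; EC₅₀ and peak response recorded, efficacy expressed as % of maximal nicotine response; average of n ≥ 2.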
# [2] = Drug level in Sprague-Dawley rat brain at 5 mg/kg, ip after 1 hr; format: ADME, organism-based; parameters: dose 5 mg/kg, route intraperitoneal; details: read-out: Drug uptake
# In short: (§2)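 Rats dosed ip at 5 mg/kg in DMSO; sacrificed at 1 h; plasma, brain and CSF collected and drug concentrations measured.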
# [3] = biological target: Neuronal acetylcholine receptor subunit alpha-7 (Homo sapiens, UniProt P36544); assay: Activation of human alpha7 nAChR assessed as potentiation of submaximal response to nicotine induced current
# Sequence of Neuronal acetylcholine receptor subunit alpha-7 (P36544 whole entry): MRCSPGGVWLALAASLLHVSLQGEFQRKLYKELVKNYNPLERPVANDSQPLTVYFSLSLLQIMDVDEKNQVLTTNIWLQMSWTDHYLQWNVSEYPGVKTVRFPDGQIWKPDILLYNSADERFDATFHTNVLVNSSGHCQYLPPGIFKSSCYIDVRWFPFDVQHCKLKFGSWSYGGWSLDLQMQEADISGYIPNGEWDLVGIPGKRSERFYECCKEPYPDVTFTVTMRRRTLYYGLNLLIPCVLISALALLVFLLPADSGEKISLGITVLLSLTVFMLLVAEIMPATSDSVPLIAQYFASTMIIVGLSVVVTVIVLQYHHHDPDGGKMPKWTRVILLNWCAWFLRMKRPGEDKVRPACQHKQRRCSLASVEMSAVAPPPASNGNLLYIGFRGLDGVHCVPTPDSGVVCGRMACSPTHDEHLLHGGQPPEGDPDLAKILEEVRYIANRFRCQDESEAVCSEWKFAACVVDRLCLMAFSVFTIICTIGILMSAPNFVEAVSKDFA
# [4] = Drug level in Sprague-Dawley rat CSF at 5 mg/kg, ip after 1 hr; format: ADME, organism-based, Cerebrospinal fluid; parameters: dose 5 mg/kg, route intraperitoneal; details: read-out: Drug uptake; in short: as §2
# [5] = Plasma concentration in Sprague-Dawley rat at 5 mg/kg, ip after 1 hr; format: ADME, organism-based; parameters: dose 5 mg/kg, route intraperitoneal; in short: as §2
# [6] = biological target: Neuronal acetylcholine receptor; alpha4/beta2 (Rattus norvegicus, UniProt P09483+P12390); assay: Activation of rat alpha4beta2 nAChR by fluorescence assay; format: protein-complex assay
# Sequence of Neuronal acetylcholine receptor; alpha4/beta2 (Rattus norvegicus, UniProt P09483+P12390) (P09483 whole entry): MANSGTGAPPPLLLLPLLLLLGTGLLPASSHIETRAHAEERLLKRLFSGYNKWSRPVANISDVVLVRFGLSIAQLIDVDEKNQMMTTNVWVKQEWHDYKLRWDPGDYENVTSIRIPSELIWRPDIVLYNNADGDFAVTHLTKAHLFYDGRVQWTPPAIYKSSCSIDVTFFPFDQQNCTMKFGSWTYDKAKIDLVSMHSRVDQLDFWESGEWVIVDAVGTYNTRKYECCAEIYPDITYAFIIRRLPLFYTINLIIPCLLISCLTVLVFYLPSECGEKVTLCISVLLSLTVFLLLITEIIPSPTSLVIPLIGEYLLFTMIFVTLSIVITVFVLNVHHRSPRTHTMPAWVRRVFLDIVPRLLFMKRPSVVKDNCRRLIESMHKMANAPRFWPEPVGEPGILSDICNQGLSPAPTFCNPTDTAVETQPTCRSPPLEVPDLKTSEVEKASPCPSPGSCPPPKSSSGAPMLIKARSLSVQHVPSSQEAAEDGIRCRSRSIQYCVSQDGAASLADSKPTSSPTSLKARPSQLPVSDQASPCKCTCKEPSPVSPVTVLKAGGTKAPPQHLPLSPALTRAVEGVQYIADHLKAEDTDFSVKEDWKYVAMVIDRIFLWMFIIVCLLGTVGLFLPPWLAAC
# Sequence of Neuronal acetylcholine receptor; alpha4/beta2 (Rattus norvegicus, UniProt P09483+P12390) (P12390 whole entry): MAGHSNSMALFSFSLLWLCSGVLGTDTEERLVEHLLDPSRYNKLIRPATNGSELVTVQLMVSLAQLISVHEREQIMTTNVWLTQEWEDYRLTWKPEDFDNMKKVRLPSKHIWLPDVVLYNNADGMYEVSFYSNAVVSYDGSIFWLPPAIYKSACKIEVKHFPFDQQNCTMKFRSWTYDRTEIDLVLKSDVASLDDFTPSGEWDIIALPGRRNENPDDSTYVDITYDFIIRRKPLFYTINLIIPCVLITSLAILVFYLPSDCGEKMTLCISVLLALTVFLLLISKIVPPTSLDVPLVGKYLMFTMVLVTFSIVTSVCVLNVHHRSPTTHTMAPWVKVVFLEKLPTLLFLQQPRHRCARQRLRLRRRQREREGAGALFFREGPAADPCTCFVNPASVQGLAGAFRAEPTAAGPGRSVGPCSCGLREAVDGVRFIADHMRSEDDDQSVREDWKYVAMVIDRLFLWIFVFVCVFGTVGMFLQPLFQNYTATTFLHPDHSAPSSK
# [7] = biological target: Neuronal acetylcholine receptor; alpha4/beta2 (Rattus norvegicus) (UniProt P09483+P12390); assay: Activation of rat alpha4beta2 nAChR expressed in HEK293 cells assessed as potentiation of acetylcholine-induced current by whole cell patch clamp; format: cell-based
# In short: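 Whole-cell patch-clamp with fast-flow perfusion under physiological ionic conditions; acetylcholine as agonist, holding potential −80 mV; compound also applied alone to check for evoked inward currents.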
# [8] = biological target: T1, Neuronal acetylcholine receptor; alpha4/beta2; assay: Activation of human alpha4beta2 nAChR assessed as potentiation of submaximal response to […] relative to maximal nicotine response; format: protein-complex assay; in short: as §1
# [9] = biological target: T1, Neuronal acetylcholine receptor; alpha4/beta2; assay: Displacement of [3H]cytisine from human alpha4beta2 nAChR at =>30 uM; format: protein-complex assay
# MDR1 = assay: Permeability efflux ratio in MDR1 expressing pig LLC-PK1 cells; format: ADME, cell-based, Sus scrofa
# [10] = biological target: Neuronal acetylcholine receptor; alpha3/beta4 (Homo sapiens, UniProt P30926+P32297); assay: Activation of human alpha3beta4 nAChR assessed as potentiation of submaximal response to nicotine induced current; format: protein-complex assay; in short: as §1
# Sequence of Neuronal acetylcholine receptor; alpha3/beta4 (P30926 whole entry): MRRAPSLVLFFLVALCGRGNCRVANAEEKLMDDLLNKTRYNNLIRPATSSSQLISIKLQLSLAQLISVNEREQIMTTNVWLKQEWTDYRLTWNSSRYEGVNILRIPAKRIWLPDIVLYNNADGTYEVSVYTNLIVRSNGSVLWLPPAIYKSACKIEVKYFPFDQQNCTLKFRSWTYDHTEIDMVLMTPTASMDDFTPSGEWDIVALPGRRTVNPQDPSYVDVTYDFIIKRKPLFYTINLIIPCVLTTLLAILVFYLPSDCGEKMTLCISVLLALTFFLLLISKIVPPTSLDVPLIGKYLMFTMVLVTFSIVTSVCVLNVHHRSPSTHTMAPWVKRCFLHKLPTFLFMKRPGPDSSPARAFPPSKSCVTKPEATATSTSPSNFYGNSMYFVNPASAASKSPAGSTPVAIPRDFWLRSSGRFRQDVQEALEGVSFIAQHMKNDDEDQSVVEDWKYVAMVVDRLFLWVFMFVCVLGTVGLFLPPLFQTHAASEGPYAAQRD
# Sequence of Neuronal acetylcholine receptor; alpha3/beta4 (P32297 whole entry): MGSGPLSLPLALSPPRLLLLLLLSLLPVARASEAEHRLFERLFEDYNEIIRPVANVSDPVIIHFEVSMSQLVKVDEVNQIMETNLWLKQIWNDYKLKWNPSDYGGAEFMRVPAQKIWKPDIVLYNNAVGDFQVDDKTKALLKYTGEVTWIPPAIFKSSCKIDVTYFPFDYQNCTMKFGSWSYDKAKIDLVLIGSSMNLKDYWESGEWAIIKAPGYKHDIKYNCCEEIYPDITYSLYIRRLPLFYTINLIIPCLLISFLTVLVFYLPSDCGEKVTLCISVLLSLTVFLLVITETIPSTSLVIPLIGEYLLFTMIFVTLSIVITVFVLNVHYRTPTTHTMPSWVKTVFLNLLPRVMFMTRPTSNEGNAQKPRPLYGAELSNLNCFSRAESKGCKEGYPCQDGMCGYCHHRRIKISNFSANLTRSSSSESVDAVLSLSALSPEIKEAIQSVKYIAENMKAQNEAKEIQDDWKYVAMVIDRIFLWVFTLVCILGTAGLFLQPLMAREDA
# [11] = biological target: Neuronal acetylcholine receptor; alpha3/beta2 (Homo sapiens, UniProt P17787+P32297); assay: Activation of human alpha3beta2 nAChR assessed as potentiation of submaximal response to nicotine induced current; in short: as §1
# Sequence of Neuronal acetylcholine receptor; alpha3/beta2 (P17787 whole entry): as the sequence (P17787 whole entry) above
# Sequence of Neuronal acetylcholine receptor; alpha3/beta2 (P32297 whole entry): as the sequence (P32297 whole entry) above
SMILES,EC50 [1],Efficacy [8],other results
c1ccc(-c2cc(-c3cnn(C4CCNCC4)c3)on2)cc1,> 100000 nM,,
Cc1c(-c2cc(-c3ccccc3Cl)no2)cnn1C1CCNCC1,18 nM,71%,concentration at 1 h [2]: 5200 nM; EC50 [3]: > 100000 nM; concentration at 1 h [4]: 130 nM; concentration at 1 h [5]: 610 nM; EC50 [6]: 20 nM; Activity [7]: Active; Activity [9]: inactive
CCn1c(-c2cc(-c3c(F)cccc3Cl)no2)cnc1C1(F)CCNCC1,3 nM,74%,concentration at 1 h [2]: 6500 nM; concentration at 1 h [4]: 29 nM; concentration at 1 h [5]: 600 nM; efflux ratio (MDR1): 1
Clc1cccc(Cl)c1-c1cc(-c2cnn(C3CCNCC3)c2)on1,410 nM,73%,
Fc1cccc(Cl)c1-c1cc(-c2cnn(C3CCNCC3)c2)on1,48 nM,60%,
Fc1cccc(-c2cc(-c3cnn(C4CCNCC4)c3)on2)c1Cl,230 nM,47%,
Clc1cnccc1-c1cc(-c2cnn(C3CCNCC3)c2)on1,200 nM,50%,
Cc1c(-c2cc(-c3ccccc3)no2)cnn1C1CCNCC1,1200 nM,31%,
Clc1ccccc1-c1cc(-c2cnn(C3CCNCC3)c2)on1,120 nM,38%,EC50 [10]: > 100000 nM; EC50 [11]: > 100000 nM
Fc1ccc(Cl)c(-c2cc(-c3cnn(C4CCNCC4)c3)on2)c1,270 nM,29%,
CN(Cc1cc(-c2ccccc2Cl)no1)C(=O)C1CCNCC1,350 nM,41%,EC50 [10]: > 100000 nM; EC50 [11]: > 100000 nM
Cc1c(-c2cc(-c3c(F)cccc3Cl)no2)cnn1C1CCNCC1,6 nM,66%,
CCn1c(-c2cc(-c3c(F)cccc3Cl)no2)cnc1C1CCNCC1,3 nM,87%,efflux ratio (MDR1): > 10
Fc1ccc(-c2cc(-c3cnn(C4CCNCC4)c3)on2)c(Cl)c1,220 nM,56%,
Clc1ccccc1-c1cc(-c2cnc(C3CCNCC3)s2)on1,33 nM,63%,concentration at 1 h [2]: 8500 nM; concentration at 1 h [4]: 21 nM; concentration at 1 h [5]: 300 nM
c1nn(C2CCNCC2)cc1-c1cc(C2CCCCC2)no1,4600 nM,16%,
Cn1c(-c2cc(-c3c(F)cccc3Cl)no2)cnc1C1CCNCC1,12 nM,71%,efflux ratio (MDR1): > 10
Clc1sccc1-c1cc(-c2cnn(C3CCNCC3)c2)on1,130 nM,42%,
Cn1c(-c2cc(-c3c(F)cccc3Cl)no2)cnc1C1(F)CCNCC1,34 nM,68%,efflux ratio (MDR1): 1
Cc1cc(-c2cnn(C3CCNCC3)c2)on1,1300 nM,19%,
